# Bioassay records: PubChem BioAssay, several laboratories
# A selection: hits, their analogues and other compounds. The true share with any hit is near 3.1%.
# T cruzi repl: T. cruzi replication inhibition. T. cruzi beta-gal in NIH3T3, luminescence, 90 h. inhibition, % (no concentration beside the values). 1.4% of 300,000 active. AID 1885;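 active means mean inhibition across valid replicates above about 55%, limit read from the data; inconclusive means mean below that limit but half or more replicates reach it; inactive means mean below it, under half of replicates reach it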;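 further: signal also drops with host cell toxicity which is not excluded here; higher percent means less beta-gal luminescence so fewer parasites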
#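 Material: NIH/3T3 host cells with β-galactosidase reporter T. cruzi; Input: 5,000 host fibroblasts per well; Medium: DMEM, 2% fetal bovine serum; Compound: 50 nL DMSO compound solution per well; Schedule: 3 h host attachment, then at least 90 h co-culture; Detection: luminescent β-galactosidase signal after 60 min lysis.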
# CSC inhib: cancer stem cell inhibition | cancer stem cell-like cells viability, luminescence | inhibition, % at 7.5 µM | 1.1% of 300,000 active | AID 2717; in the data active means inhibition above about 75%; inconclusive means no clear call, values can overlap the other calls; tested in HMLE shEcad cells
# Calb FLC: affects C. albicans growth with fluconazole | growth inhibition, % (no concentration beside the values) | C. albicans CaCi-2 + fluconazole, Alamar Blue growth, 48 h | AID 1979 | 0.57% of 300,000 active;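 active means growth inhibition above about 58% in most replicates, limit read from the data, passing the limit was not always enough; inconclusive means exactly half the replicates above a set limit; inactive means most replicates below a set limit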;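 further: all wells also contain fluconazole at 8 µg/ml as a sub-toxic cotreatment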
# Beta apoptosis: beta cell apoptosis inhibition. INS-1E cytokine-induced death, ATP luminescence, 48 h; percent of positive-control rescue, neutral wells zero. protection from apoptosis, % (concentration not given with the values). 0.8% of 300,000 active. AID 435005;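 active means Every replicate reaches about 75%, or at least half do and their mean reaches it too, limit read from the data; inconclusive means At least half of replicates reach the limit but their mean does not; inactive means Under half of replicates reach the limit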;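 further: higher means more ATP so stronger rescue from cytokine killing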
# Bfl-1 A1 inh: inhibitors of the anti-apoptotic protein A1, read as caspase activation; MEF A1-2A-BIM cells, Caspase-Glo 3/7 luminescence, 3 h; percent of clofoctol response, vehicle zero; caspase activation, % (test concentration not listed); 0.066% of 330,000 active; AID 2462;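 active means over half of replicate activation scores above 10%, or exactly half above 10 with the replicate mean above 10; inconclusive means replicate mean below 10 yet half the replicates above 10; inactive means over half of replicates below 10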
# TAG inh: reduces triacylglycerol accumulation in H9c2 cells. 0.66% of 230,000 active. inhibition, % at 12.5 µM. AID 651582. Nile Red lipid (TAG) fluorescence; cells loaded with 200 µM oleic acid;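 active means pattern-corrected inhibition of lipid staining of at least 50% with the nuclear-stain viability signal not falling by more than 50%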
# Hits are given with their value; - = inactive; ? = inconclusive; . = no result shown; + = active, no number.
SMILES,T cruzi repl,CSC inhib,Calb FLC,Beta apoptosis,Bfl-1 A1 inh,TAG inh
Cc1cc(C)n(-c2nc(NCCN(C)C)c3c4c(sc3n2)CCCC4)n1,-,-,80,112,-,-
CCn1nc(C)c(NC(=O)/C=C/c2ccc(OC)c(COc3ccc(Cl)cc3Br)c2)c1C,54.7,-,-,.,-,-
CC(C#N)(CCc1ccccn1)CCc1ccccn1,.,.,.,.,.,-
Cc1ccc(Cl)cc1N1CCN(Cc2cc3c(cc2O)CCC3)CC1,58,-,-,-,-,.
Cc1c(NC(=O)C(C)OC(=O)c2ncc(Cl)c(Cl)c2Cl)c(=O)n(-c2ccccc2)n1C (stereo not given),-,-,-,-,-,-
CCOc1cccc(/C=N/Nc2ccc(S(=O)(=O)N(CC)CC)cn2)c1O,-,117,-,117,-,.
Cc1nc2ccc(CN(C)c3ccc(C(=O)N[C@@H](CCC(=O)O)C(=O)O)s3)cc2c(=O)[nH]1,-,75,.,-,?,.
Cc1nnc(SCc2ccc(Cl)cc2)nc1/C=C/N(C)C,61.0,-,-,-,-,-
CC(C)Cn1c(SCC(=O)N2CCc3ccccc3C2)nc2cc(Cl)ccc2c1=O,-,-,-,115,-,.
CCCC[C@@H](CN[C@H](C)CNC)NCC1CCC(C(C)(C)C)CC1 (stereo not given in full),-,126,-,93,-,.
O=C(Nc1ccc(F)cc1)c1cccnc1,-,-,-,76,-,.
Cc1ccc(-c2cc(C(=O)Nc3ccncc3)c3ccccc3n2)cc1,-,-,-,-,-,-
Cc1ccc2c(CN3CCN(Cc4ccccc4)CC3)cc(=O)oc2c1C,57.5,-,-,-,-,.
CCOC(=O)c1c(NC(=O)Cc2ccccc2)sc2c1CCN(C)C2,55,-,-,-,-,-
CCCCCCSc1cc(-c2nc3cnccn3c2NCCCC)ccc1OC,.,105,.,-,-,-
Cc1c(/C=N/NC(=O)c2ccc(Br)o2)cnn1C,-,-,-,-,-,-
COc1ccc(-c2n(CC(=O)OC3CC(C)CCC3C(C)C)c3ccccc3[n+]2C)cc1 (stereo not given),-,.,95.1,.,.,.
O=C1CC(NS(=O)(=O)c2ccc([N+](=O)[O-])cc2)CN1c1ccc2c(c1)OCCO2 (stereo not given),-,-,-,.,-,-
O=C(CCc1nnc(CCCCc2ccccc2)o1)NCCc1cccnc1,60,-,-,-,-,-
Cc1nn(-c2ccccc2)c(C)c1C(=O)OCC(=O)N(C)c1c(N)n(Cc2ccccc2)c(=O)[nH]c1=O,-,.,-,-,-,-
COc1cc(NC(=O)c2cc(-c3ccc4c(c3)OCO4)on2)cc(OC)c1OC,59,-,-,-,-,.
O=[N+]([O-])c1nn(-c2ccc(Cl)cc2)n(O)c1=NCc1cccnc1,-,-,88,-,-,.
COc1cc2c(cc1OC)-c1c(OC)c(OC)cc3ccnc(c13)C2=O,-,-,-,112,-,-
COc1ccc(N2CCN(CCC(O)c3ccc4ccccc4c3)CC2)cc1 (stereo not given),-,-,-,-,-,.
COc1ccc(/C(C)=N/NC(=O)c2ccncc2)cc1,-,-,-,-,-,.
SMILES,T cruzi repl,CSC inhib,Calb FLC,Beta apoptosis,Bfl-1 A1 inh,TAG inh
COc1ccc(N2CCN(C(=O)c3ccc(Cn4c(=S)[nH]c5ccc(N6CCOCC6)cc5c4=O)cc3)CC2)cc1,68,-,-,-,-,-
Cc1ccc2nc(Cl)c3cc(C(=O)NCCCN4CCCC4)sc3c2c1,68,-,-,-,-,-
COc1cc(/C=C/c2nc(N)nc(-c3ccccc3O)n2)cc(OC)c1OC,-,-,-,-,-,-
Oc1ccccc1/C=N/Nc1ccccc1,-,-,-,-,-,.
CN(C(=O)COC(=O)c1ccc(Cl)c(S(=O)(=O)NCc2ccccc2)c1)C1CCS(=O)(=O)C1 (stereo not given),.,.,.,.,.,-
OC(c1cccc(Cl)c1)c1nccc2ccccc12 (stereo not given),-,-,-,-,-,-
Cc1ccc(S(=O)(=O)CC(=O)Nc2ncc([N+](=O)[O-])s2)cc1,-,-,-,-,-,.
CCCCn1nnnc1SCC(=O)NC1CCCCC1,-,-,-,-,-,.
N#CC(C#N)=c1ccc2c(c1)N1C3=C(CCCC3)CC3CCCCC31N=2 (stereo not given),-,-,-,-,-,92.4
C#C[C@]1(O)CC[C@H]2[C@@H]3CCc4cc(OC5CCCC5)ccc4[C@H]3CC[C@@]21C,54.6,98.4,.,-,-,-
O=C(NCc1nnnn1-c1ccc(F)c(F)c1)c1ccc2c(c1)OCO2,-,-,-,-,-,-
CCc1cc2c(=O)c(-c3cnn(-c4ccccc4)c3)c(C)oc2cc1OCC(=O)Nc1cccc(C)c1,-,-,-,-,7.9,.
COc1ccc(CCNCc2ccc(OCc3ccc(Cl)nc3)c(OC)c2)cc1OC,57,-,-,-,-,-
COc1ccccc1C(=O)NC(=S)/C=C1/N(C)c2ccccc2C1(C)C,-,-,-,-,-,.
Cc1c(C(=O)N/N=C/c2c(O)ccc3ccccc23)nnn1-c1nonc1N,-,.,-,86,-,.
O=C1/C(=C\c2ccc3c(c2)OCO3)CCC/C1=C/c1ccc2c(c1)OCO2,-,-,-,-,-,.
Cc1nn(-c2ccc([N+](=O)[O-])cc2)c2c1C(c1cccc(Br)c1)N1C(=N2)C(=O)Nc2ccccc21 (stereo not given),81.8,-,-,.,-,.
COc1ccc(OCCNC2CCCC2)cc1,-,-,-,-,-,.
Cc1ccc(NC(=O)c2cc3cccc([N+](=O)[O-])c3[nH]2)cc1,-,-,-,-,-,-
Cc1ccc(/C(N)=N/OC(=O)c2cccc(Cn3cc(C(F)(F)F)ccc3=O)c2)cc1,-,-,-,99,-,-
COc1ccc2[nH]cc(C(=O)CCl)c2c1,61,-,-,-,-,72
O=C(NNC1=C(C(=O)C(F)(F)F)CCC1)c1ccc(Cl)cc1,-,82,109,-,-,.
N=c1c2c(n(Cc3ccc(Cl)cc3)c3c1CCC3)CCC2,79,.,-,-,-,.
CCNc1nc(NCC)nc(Oc2ccc(OCC)nn2)n1,-,-,-,-,-,.
COc1ccc(CCc2ccc3ccccc3n2)cc1,.,.,.,.,.,-
CN(c1ccccc1)S(=O)(=O)c1ccc(NC(=O)c2ccccc2)cc1,-,-,-,-,-,.
CC(C)(C)c1ccc(CC(=O)N2CCC2(C)C(=O)N2CCCCC2)cc1 (stereo not given),.,.,.,.,.,-
N#C/C(C(N)=O)=c1/ccc2c(c1)N1C3=C(CCCC3)CC3CCCCC31N=2 (stereo not given),-,-,-,-,-,.
CCn1c(=O)n(CC)c2cc(NS(=O)(=O)c3ccccc3)ccc21,-,-,-,-,-,-
